Laboratory results from ChEMBL document CHEMBL3351774, “Inhibitory activities of propolis and its promising component, caffeic acid phenethyl ester, against amyloidogenesis of human transthyretin” (J Med Chem, 2014).
Calls of active or inactive are those of the source. No cut-off for these calls is given here.

Experiments:
[1] = molecular target: Transthyretin (Homo sapiens, UniProt P02766, V50M); assay: (§1) Inhibition of TTR V30M mutant (unknown origin) expressed in Escherichia coli assessed as inhibition of amyloid fibril formation by fluorescence assay
Outline: (§2)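 Compounds were tested at 2.5−80 μM with at least four concentrations. EC50 came from a four-parameter logistic least-squares fit. Standard deviations and p values were taken from triplicate experiments.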

[2] = tested on: Transthyretin (Homo sapiens), P02766 [V50M]; assay: Inhibition of TTR V30M mutant (unknown origin) expressed in Escherichia coli assessed as inhibition of amyloid fibril formation at 20 uM by fluorescence assay
Outline: as §2, with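 “Acid-mediated aggregation of 10 μM Ni-NTA-purified V30M, read by thioflavin T fluorescence at 484 nm (excitation 440 nm). Compounds” for “Compounds”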

[3] = tested on: Transthyretin (Homo sapiens), P02766 [V50M]; assay: Competitive binding to TTR V30M mutant (unknown origin) expressed in Escherichia coli at 1 to 80 uM by fluorescence assay
Outline: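 Thioflavin T competition check: preformed V30M fibrils (10 μM V30M with 66.8 μM thioflavin T, 37 °C, 72 h) were mixed with compounds at 0−80 μM final, with 20 μM thioflavin T and 200 mM Tris-HCl pH 8.0 final. Emission 460−700 nm was recorded with excitation at 440 nm.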

[4] = tested on: Transthyretin (Homo sapiens), P02766 [V50M]; assay: as §1; outline: as §2
[5] = tested on: Transthyretin (Homo sapiens), P02766 [V50M]; assay: Displacement of ANS from TTR V30M mutant (unknown origin) expressed in Escherichia coli at 1 to 50 uM after 5 mins by fluorescence assay
Outline: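 ANS displacement on 2 μM Ni-NTA-purified V30M in 50 mM Tris-HCl pH 7.4, 150 mM NaCl at 298 K. ANS and compound were added in sequence, stirred and equilibrated 5 min. Dilution stayed below 0.4%. Emission 400−540 nm was read with excitation at 280 nm.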

[6] = molecular target: Transthyretin (Homo sapiens, UniProt P02766, L75P); assay: Inhibition of TTR L55P mutant (unknown origin) expressed in Escherichia coli assessed as inhibition of amyloid fibril formation by fluorescence assay
[7] = molecular target: Transthyretin (Homo sapiens, UniProt P02766, I104T); assay: Inhibition of TTR I84T mutant (unknown origin) expressed in Escherichia coli assessed as inhibition of amyloid fibril formation by fluorescence assay
[8] = tested on: Transthyretin (Homo sapiens), P02766 [V50M]; assay: Inhibition of TTR V30M mutant (unknown origin) expressed in Escherichia coli assessed as inhibition of amyloid fibril formation at 5 uM by fluorescence assay
Outline: as §2, with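 “Acid-mediated aggregation of 10 μM Ni-NTA-purified V30M, read by thioflavin T fluorescence at 484 nm (excitation 440 nm). Compounds” for “Compounds”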

[9] = tested on: Transthyretin (Homo sapiens), P02766 [V50M]; assay: Inhibition of TTR V30M mutant (unknown origin) expressed in Escherichia coli assessed as inhibition of amyloid fibril formation at 10 uM by fluorescence assay
Outline: as §2, with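 “Acid-mediated aggregation of 10 μM Ni-NTA-purified V30M, read by thioflavin T fluorescence at 484 nm (excitation 440 nm). Compounds” for “Compounds”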

[10] = tested on: Transthyretin (Homo sapiens), P02766 [V50M]; assay: Inhibition of TTR V30M mutant (unknown origin) expressed in Escherichia coli assessed as inhibition of amyloid fibril formation at 40 uM by fluorescence assay
Outline: as §2, with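 “Acid-mediated aggregation of 10 μM Ni-NTA-purified V30M, read by thioflavin T fluorescence at 484 nm (excitation 440 nm). Compounds” for “Compounds”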

[11] = tested on: Transthyretin (Homo sapiens), P02766 [V50M]; assay: Inhibition of TTR V30M mutant (unknown origin) expressed in Escherichia coli assessed as inhibition of amyloid fibril formation at 80 uM by fluorescence assay
Outline: as §2, with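 “Acid-mediated aggregation of 10 μM Ni-NTA-purified V30M, read by thioflavin T fluorescence at 484 nm (excitation 440 nm). Compounds” for “Compounds”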

[12] = tested on: Transthyretin (Homo sapiens), P02766 [V50M]; assay: Inhibition of acid-mediated dissociation of TTR V30M mutant (unknown origin) expressed in Escherichia coli after 30 mins by SDS-PAGE
Outline: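 V30M in 20 mM Tris-Cl pH 8.0, 150 mM NaCl was preincubated with compound (ethanol stock) for 30 min at room temperature. Four volumes of 0.1 M sodium acetate pH 4.5 were then added, and the sample was held at 310 K for 8 days (7.3 μM protein; compound 7.3 or 36.5 μM final). Glutaraldehyde cross-linking ran 5 min and was stopped with borohydride. Bands were resolved by 15% SDS-PAGE and silver-stained.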

With `CC(C)=CCOC(=O)/C=C/c1ccc(O)c(O)c1` [PRENYL CAFFEATE] the EC50 ([1]; read-out: EC50) was 21 µM, the inhibition [2] was less than 20% and the Activity [3] was “inactive”.
In the case of `c1cc2c(cc1[C@H]1OC[C@H]3[C@@H]1CO[C@@H]3c1ccc3c(c1)OCO3)OCO2`, the inhibition [2] is reported as less than 20%.
Work on `COc1cc(C[C@H]2COC(=O)[C@@H]2Cc2ccc(O)c(OC)c2)ccc1O` yielded an inhibition [2] of less than 12%.
`O=C(/C=C/c1ccc(O)c(O)c1)O[C@@H]1C[C@](O)(C(=O)O)C[C@@H](O)[C@H]1O` was tested, and the inhibition [4] was “inactive”.
In the case of `CCOC(=O)/C=C/c1ccc(O)c(O)c1` [ETHYL CAFFEATE], the EC50 ([1]; read-out: EC50) is reported as 23 µM, the inhibition [2] is reported as less than 20% and the Activity [3] is reported as “inactive”. The Activity [5] was “Active”.
For `O=C(/C=C/c1ccc(O)c(O)c1)OCc1ccccc1` [BENZYL CAFFEATE], the EC50 ([1]; read-out: EC50) was 16 µM and the Activity [3] was “Active”.
`OC[C@H](Cc1cccc(O)c1)[C@H](CO)Cc1cccc(O)c1` was tested, and the inhibition [2] was less than 20%.
`COc1ccc(CC(C)C(C)Cc2ccc(OC)c(OC)c2)cc1OC` (stereo not drawn) was tested, and the EC50 [1] was “Not Active” and the inhibition [2] was less than 20%.
`CC(Cc1ccc(O)c(O)c1)C(C)Cc1ccc(O)c(O)c1` (stereo not drawn) [NORDIHYDROGUAIARETIC ACID] was tested, and the EC50 ([1]; read-out: EC50) was 7.3 µM, the inhibition [2] was less than 20% and the EC50 [6] was 12.6 µM. For the same molecule, the EC50 [7] was 8.5 µM, the Activity [3] was “inactive” and the Activity [5] was “Active”.
With `COc1cc(CNC(=O)CCCC/C=C/C(C)C)ccc1O` the inhibition [2] was less than 20%.
For `O=C(/C=C/c1ccc(O)c(O)c1)O[C@H](Cc1ccc(O)c(O)c1)C(=O)O` [ROSMARINIC ACID], the EC50 ([1]; read-out: EC50) was 8.6 µM and the Activity [3] was “inactive”.
For `O=C1OC[C@H](Cc2cccc(O)c2)[C@H]1Cc1cccc(O)c1`, the inhibition [2] was less than 20%.
`COc1ccc(/C=C/C(=O)OCCc2ccccc2)cc1O` was tested, and the EC50 ([1]; read-out: EC50) was 11 µM and the Activity [3] was “inactive”.
In the case of `O=C(O)c1cc(-c2ccc(F)cc2F)ccc1O`, the inhibition [2] is reported as less than 20%.
With `O=C(O)/C=C/c1ccc(O)c(O)c1` [CAFFEIC ACID] the EC50 ([1]; read-out: EC50) was 97 µM and the Activity [3] was “inactive”.
For `CCCCCCCCOC(=O)/C=C/c1ccc(O)c(O)c1`, the inhibition [8] was 27%, the inhibition [9] was 44% and the inhibition [2] was 47%. The inhibition [10] was 49% and the inhibition [11] was 53%.
For `COc1cc(CC(C)C(C)Cc2ccc(O)c(OC)c2)ccc1O` (stereo not drawn) [DIHYDROGUAIARETIC ACID], the EC50 ([1]; read-out: EC50) was 6.3 µM, the inhibition [2] was less than 20% and the Activity [3] was “inactive”. The Activity [5] was “Active”.
In the case of `COC(=O)/C=C/c1ccc(O)c(O)c1` [METHYLCAFFEATE], the EC50 ([1]; read-out: EC50) is reported as 67 µM and the Activity [3] is reported as “inactive”.
In the case of `COc1ccc(/C=C/C(=O)OCCc2ccccc2)cc1OC`, the EC50 ([1]; read-out: EC50) is reported as 58 µM and the Activity [3] is reported as “inactive”.
In the case of `O=C(/C=C/c1ccc(O)c(O)c1)OCCc1ccccc1` [CAFFEIC ACID PHENETHYL ESTER], the EC50 ([1]; read-out: EC50) is reported as 8.6 µM, the inhibition [2] is reported as less than 20% and the Activity [3] is reported as “inactive”. For the same molecule, the Activity [5] was “Active”.
With `COc1cc(/C=C/C(=O)OCCc2ccccc2)ccc1O` the EC50 ([1]; read-out: EC50) was 7.9 µM, the inhibition [2] was less than 20% and the Activity [3] was “inactive”. The Activity [5] was “Active” and the inhibition [12] was “Dose-dependent effect”.
With `O=C(/C=C/c1ccccc1)OCCc1ccccc1` the inhibition [4] was “inactive”.
